From ChEMBL document CHEMBL1128448, “Synthesis and antifungal activity of new azole derivatives containing an N-acylmorpholine ring” (1995)
≈ marks a conversion by molar mass, not a printed value.

What was measured:
Aspergillus fumigatus = test: In vitro evaluation of minimum inhibitory concentration against Aspergillus fumigatus 33; format: functional; conditions: Aspergillus fumigatus; read-out: MIC
Outline: (§1)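 Stocks are 800 μg/mL in 50% ethanol. Each plate gets 10 μL of inoculum at 10^5 cfu/mL. Incubation at 25 °C, 48 h for yeasts and 120 h for dermatophytes and molds. Organisms are ATCC strains or clinical isolates.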

Aspergillus niger = test: In vitro evaluation of minimum inhibitory concentration against Aspergillus niger 18; format: functional; conditions: Aspergillus niger; read-out: MIC; outline: as §1
Candida albicans [1] = test: In vitro evaluation of minimum inhibitory concentration against Candida albicans 76; format: functional; conditions: Candida albicans; read-out: MIC; outline: as §1
Candida albicans [2] = test: In vivo evaluation of minimum inhibitory concentration against Candida albicans 406; format: functional; conditions: Candida albicans; read-out: MIC
Outline: (§2)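 Broth macrodilution MIC following NCCLS M27-P, in RPMI-1640 buffered with 0.165 M MOPS. Fluconazole was dissolved in water and other drugs in DMSO. C. parapsilosis ATCC 22019 served as the reference strain in every run. MIC was the lowest concentration giving turbidity at or below the 80% inhibition standard.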

Candida albicans [3] = test: In vivo evaluation of minimum inhibitory concentration against Candida albicans 60; format: functional; conditions: Candida albicans; read-out: MIC; outline: as §2
[4] = system: Meyerozyma guilliermondii; test: In vitro evaluation of minimum inhibitory concentration against Candida guilliermondii 26; format: functional; conditions: Meyerozyma guilliermondii; read-out: MIC; outline: as §1
Pichia kudriavzevii = test: In vitro evaluation of minimum inhibitory concentration against Candida krusei 70; format: functional; conditions: Pichia kudriavzevii; read-out: MIC; outline: as §1
Candida parapsilosis = test: In vitro evaluation of minimum inhibitory concentration against Candida parapsilosis 61; format: functional; conditions: Lodderomyces parapsilosis; read-out: MIC; outline: as §1
Candida tropicalis = test: In vitro evaluation of minimum inhibitory concentration against Candida tropicalis 2.11; format: functional; conditions: Candida tropicalis; read-out: MIC; outline: as §1
Kluyveromyces marxianus = test: In vivo Evaluation of minimum inhibitory concentration against Candida pseudotropicalis 13; format: functional; conditions: Kluyveromyces marxianus; in the assay text read “In vitro” for “In vivo”; read-out: MIC; outline: as §1
Mus sp. [5] = test: In vivo evaluation of % survival rate after peroral administration on 3rd day at dose 1 mg/kg; format: functional; conditions: Mus sp., po
Mus sp. [6] = test: In vivo evaluation of % survival rate after peroral administration on 5th day at dose 1 mg/kg; format: functional; conditions: Mus sp., po
Mus sp. [7] = test: In vivo evaluation of % survival rate after peroral administration on 7th day at dose 1 mg/kg; format: functional; conditions: Mus sp., po
Mus sp. [8] = test: In vivo evaluation of % survival rate after peroral administration on 9th day at dose 1 mg/kg; format: functional; conditions: Mus sp., po
Microsporum canis = test: In vitro evaluation of minimum inhibitory concentration against Microsporum canis 47; format: functional; conditions: Microsporum canis; read-out: MIC; outline: as §1
Nannizzia gypsea = test: In vitro evaluation of minimum inhibitory concentration against Microsporum gypseum 22; format: functional; conditions: Nannizzia gypsea; read-out: MIC; outline: as §1
Nakaseomyces glabratus = test: In vitro evaluation of minimum inhibitory concentration against Torulopsis glabrata 78; format: functional; conditions: Nakaseomyces glabratus; read-out: MIC; outline: as §1
Trichophyton benhamiae = test: In vitro evaluation of minimum inhibitory concentration against Trichophyton mentagrophytes 23; format: functional, Arthroderma benhamiae; conditions: Trichophyton benhamiae; read-out: MIC; outline: as §1
Trichophyton rubrum = test: In vitro evaluation of minimum inhibitory concentration against Trichophyton rubrum 90; format: functional; conditions: Trichophyton rubrum; read-out: MIC; outline: as §1
Rhodotorula mucilaginosa = test: In vitro evaluation of minimum inhibitory concentration against Rhodotorula rubra 16; format: functional; conditions: Rhodotorula mucilaginosa; read-out: MIC; outline: as §1
Aspergillus flavus = test: In vitro evaluation of minimum inhibitory concentration against Aspergillus flavus 19; format: functional; conditions: Aspergillus flavus; read-out: MIC; outline: as §1

## C[C@H]1N(C(=O)c2ccc(OCC(F)(F)C(F)F)cc2)C[C@H](O)O[C@@]1(Cn1cncn1)c1ccc(F)cc1F (racemic)
Aspergillus fumigatus
  MIC: > 80 µg/mL
Aspergillus niger
  MIC: > 80 µg/mL
Candida albicans [1]
  MIC: 80 µg/mL (≈ 147 µM)
Candida albicans [2]
  MIC: 1.25 µg/mL (≈ 2.3 µM)
Candida albicans [3]
  MIC: 5 µg/mL (≈ 9.18 µM)
[4]
  MIC: 80 µg/mL (≈ 147 µM)
Pichia kudriavzevii
  MIC: > 80 µg/mL
Candida parapsilosis
  MIC: 10 µg/mL (≈ 18.4 µM)
Candida tropicalis
  MIC: 80 µg/mL (≈ 147 µM)
Kluyveromyces marxianus
  MIC: 0.63 µg/mL (≈ 1.16 µM)
Mus sp. [5]
  survival at 1 mg/kg: 80%
Mus sp. [6]
  survival at 1 mg/kg: 50%
Mus sp. [7]
  survival at 1 mg/kg: 0%
Mus sp. [8]
  survival at 1 mg/kg: 0%
Microsporum canis
  MIC: > 80 µg/mL
Nannizzia gypsea
  MIC: > 80 µg/mL
Nakaseomyces glabratus
  MIC: > 80 µg/mL
Trichophyton benhamiae
  MIC: > 80 µg/mL
Trichophyton rubrum
  MIC: > 80 µg/mL
Rhodotorula mucilaginosa
  MIC: > 80 µg/mL
Aspergillus flavus
  MIC: > 80 µg/mL
